# Published values of several laboratories.
# Each line is one published result; the experiments were not run side by side.
# Target: Dual specificity mitogen-activated protein kinase kinase 3 (MAP2K3, Homo sapiens, UniProt P46734)
# Residues used in one study (P46734 1-347): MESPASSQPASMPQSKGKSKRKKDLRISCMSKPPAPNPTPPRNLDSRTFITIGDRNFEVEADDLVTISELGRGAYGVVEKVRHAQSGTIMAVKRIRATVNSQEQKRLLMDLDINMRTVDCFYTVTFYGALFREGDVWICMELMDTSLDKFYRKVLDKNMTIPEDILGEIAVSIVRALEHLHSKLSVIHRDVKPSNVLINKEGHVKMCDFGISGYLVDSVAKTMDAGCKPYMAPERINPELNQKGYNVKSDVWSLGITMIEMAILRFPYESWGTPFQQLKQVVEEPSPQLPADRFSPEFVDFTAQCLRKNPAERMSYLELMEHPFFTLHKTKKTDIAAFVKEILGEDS
SMILES,read-out,action,technique,tested at,quantity,result
CN1CC(Oc2cnc(C#N)cc2-c2ccn3nc(NC(=O)C4CC4)cc3c2)C1,enzyme activity,inhibitor,,1 µM,inhibition,-8%
C[C@@H]1CCN(c2nccc(-c3cnn4ncccc34)n2)C1,binding,,,1 µM,remaining binding,69%
CC/C(=N\NC(=O)NCc1cccc(O)c1)c1ccc(O)c(C)c1O,enzyme activity,inhibitor,,0.1 µM,inhibition,-2.5%
Cc1ccc(C(=O)NCc2ccsc2)cc1C#Cc1cn(C(C)C)c2ncnc(N)c12,enzyme activity,inhibitor,,1 µM,activity vs control,77%
Cc1c(NC(=O)c2cc(C(N)=O)nc3cc(F)ccc23)c(C(F)(F)F)nn1Cc1ccc(C(C)(C)C)cc1,cell-free assay,,competition with immobilised ligand,1 µM,remaining binding,90%
Nc1ncnc2occ(-c3ccc(NC(=O)Nc4cc(C(F)(F)F)ccc4F)cc3)c12,cell-free assay,inhibitor,,20 µM,remaining signal,11%
Cc1sc(C(=O)NC2COC2)cc1-n1cc(NC(=O)Nc2c(F)cccc2Cl)cn1,enzyme activity,inhibitor,,10 µM,remaining activity,88.8%
CC(=O)C1=C(C)N(c2cccc(C(F)(F)F)c2)C(=O)N[C@@H]1c1ccc(C#N)nc1,cell-free assay,,competition with immobilised ligand,1 µM,remaining binding,95.2%
O=C(Nc1cnn(-c2csc(C(=O)NC3COC3)c2)c1)Nc1c(F)cccc1Cl,enzyme activity,inhibitor,,5 µM,remaining activity,111%
Cc1ccc(C(=O)Nc2ccc(CN3CCN(C)CC3)c(C(F)(F)F)c2)cc1C#Cc1cnc2cccnn12,enzyme activity,inhibitor,,23.5 nM,remaining activity,94%
